Measurements: ChEMBL document CHEMBL1136005 (J Med Chem, 2002)
In brackets after ≈: the same amount, converted by molar mass. Values belong to the molecule of their own block, whether it stands above or below them.

Columns and labels:
[1] = Plasma concentration was determined after 1 hr at a dose 30 mg/kg administered orally to rat-12; type: ADME, organism-based; set-up: dose 30 mg/kg, route oral; conditions: po
Summary of the method: (§1)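 Sprague-Dawley rats, n=2 per compound, dosed orally at 30 mg/kg. Plasma drug concentration measured 1 and 8 h after dosing.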

[2] = pharmacokinetic parameter was evaluated after oral administration of 30 mg/kg to rat; type: ADME, organism-based; set-up: dose 30 mg/kg, route oral; conditions: in vivo
Summary of the method: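 Sprague-Dawley rats, n=3, dosed orally at 30 mg/kg. Plasma drug concentrations were followed to derive Tmax (h), Cmax (µg/mL), T1/2 (h) and AUC0-∞ (µg h/mL).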

[3] = Plasma concentration was determined after 8 hr at a dose 30 mg/kg administered orally to rat-11; type: ADME, organism-based; set-up: dose 30 mg/kg, route oral; conditions: po; summary of the method: as §1
[4] = Lipophilicity was reported; type: physicochemical; conditions: octanol/water
[5] = Plasma concentration was determined after 1 hr at a dose 30 mg/kg administered orally to rat-11; type: ADME, organism-based; set-up: dose 30 mg/kg, route oral; conditions: po; summary of the method: as §1
[6] = Solubility in aqueous phosphate buffer (pH 7.4) at 20c was determined; type: physicochemical
[7] = Plasma concentration was determined after 8 hr at a dose 30 mg/kg administered orally to rat-12; type: ADME, organism-based; set-up: dose 30 mg/kg, route oral; conditions: po; summary of the method: as §1
Protein kinase C (PKC) = test: Inhibition of Protein kinase C; type: protein assay
Summary of the method: (§2)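 Substrate phosphorylation measured in an in vitro assay with purified enzyme; IC50 values in µmol/L.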

[8] = biological target: Vascular endothelial growth factor receptor 2 (Homo sapiens, UniProt P35968); test: Inhibition of Vascular endothelial growth factor receptor 2 (VEGFR-2) autophosphorylation
[9] = biological target: Fibroblast growth factor receptor (Homo sapiens, UniProt P22607+P11362+P22455+P21802); test: Inhibition of Fibroblast growth factor receptor autophosphorylation; type: protein assay
[10] = Plasma concentration was determined after 8 hr at a dose 30 mg/kg administered orally to rat-10; type: ADME, organism-based; set-up: dose 30 mg/kg, route oral; conditions: po; summary of the method: as §1
[11] = biological target: Macrophage colony-stimulating factor 1 receptor (Homo sapiens, UniProt P07333); test: Inhibition of Colony stimulating factor 1 receptor (CSF-1R) autophosphorylation
[12] = Plasma concentration was determined after 1 hr at a dose 30 mg/kg administered orally to rat-9; type: ADME, organism-based; set-up: dose 30 mg/kg, route oral; conditions: po; summary of the method: as §1
[13] = biological target: Proto-oncogene tyrosine-protein kinase Src (Homo sapiens, UniProt P12931); test: Inhibition of Src protein tyrosine kinase; summary of the method: as §2
[14] = Plasma concentration was determined after 1 hr at a dose 30 mg/kg administered orally to rat-10; type: ADME, organism-based; set-up: dose 30 mg/kg, route oral; conditions: po; summary of the method: as §1
[15] = biological target: Mitogen-activated protein kinase 8 (Homo sapiens, UniProt P45983); test: Inhibition of c-Jun N-terminal kinase (Jnk); summary of the method: as §2
[16] = biological target: cAMP-dependent protein kinase (PKA) (Homo sapiens, UniProt P22694+P17612+P22612); test: Inhibition of Protein kinase A (PKA); type: protein assay; summary of the method: as §2
MAP kinase p38 = MAP kinase p38 (Homo sapiens, UniProt O15264+Q15759+Q16539+P53778); test: Inhibition of Mitogen-activated protein kinase p38; type: protein assay; summary of the method: as §2
[17] = biological target: T1, Dual specificity mitogen-activated protein kinase kinase 6 (Homo sapiens, UniProt P52564); test: Inhibition of Mitogen activated protein kinase kinase 6; summary of the method: as §2
T1 sequence (P52564 whole entry): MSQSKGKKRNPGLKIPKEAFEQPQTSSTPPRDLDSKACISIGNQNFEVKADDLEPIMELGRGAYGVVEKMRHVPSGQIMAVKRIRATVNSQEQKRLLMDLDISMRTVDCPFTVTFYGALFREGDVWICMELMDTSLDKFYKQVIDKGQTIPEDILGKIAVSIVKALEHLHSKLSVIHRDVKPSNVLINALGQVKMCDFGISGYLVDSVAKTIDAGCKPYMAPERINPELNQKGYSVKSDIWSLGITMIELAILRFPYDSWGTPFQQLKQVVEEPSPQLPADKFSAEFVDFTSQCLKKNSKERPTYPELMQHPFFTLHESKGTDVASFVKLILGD

[18] = biological target: Dual specificity mitogen-activated protein kinase kinase 1 (Homo sapiens, UniProt Q02750); test: Inhibition of Mitogen activated protein kinase kinase 1; summary of the method: as §2
[19] = biological target: Mitogen-activated protein kinase; ERK1/ERK2 (Homo sapiens, UniProt P27361+P28482); test: Inhibition of Extracellular signal-regulated kinase (Erk); type: protein assay; summary of the method: as §2
[20] = biological target: T2, Receptor-type tyrosine-protein kinase FLT3 (Homo sapiens, UniProt P36888); test: Inhibition of Flt3 autophosphorylation
T2 sequence (P36888 whole entry): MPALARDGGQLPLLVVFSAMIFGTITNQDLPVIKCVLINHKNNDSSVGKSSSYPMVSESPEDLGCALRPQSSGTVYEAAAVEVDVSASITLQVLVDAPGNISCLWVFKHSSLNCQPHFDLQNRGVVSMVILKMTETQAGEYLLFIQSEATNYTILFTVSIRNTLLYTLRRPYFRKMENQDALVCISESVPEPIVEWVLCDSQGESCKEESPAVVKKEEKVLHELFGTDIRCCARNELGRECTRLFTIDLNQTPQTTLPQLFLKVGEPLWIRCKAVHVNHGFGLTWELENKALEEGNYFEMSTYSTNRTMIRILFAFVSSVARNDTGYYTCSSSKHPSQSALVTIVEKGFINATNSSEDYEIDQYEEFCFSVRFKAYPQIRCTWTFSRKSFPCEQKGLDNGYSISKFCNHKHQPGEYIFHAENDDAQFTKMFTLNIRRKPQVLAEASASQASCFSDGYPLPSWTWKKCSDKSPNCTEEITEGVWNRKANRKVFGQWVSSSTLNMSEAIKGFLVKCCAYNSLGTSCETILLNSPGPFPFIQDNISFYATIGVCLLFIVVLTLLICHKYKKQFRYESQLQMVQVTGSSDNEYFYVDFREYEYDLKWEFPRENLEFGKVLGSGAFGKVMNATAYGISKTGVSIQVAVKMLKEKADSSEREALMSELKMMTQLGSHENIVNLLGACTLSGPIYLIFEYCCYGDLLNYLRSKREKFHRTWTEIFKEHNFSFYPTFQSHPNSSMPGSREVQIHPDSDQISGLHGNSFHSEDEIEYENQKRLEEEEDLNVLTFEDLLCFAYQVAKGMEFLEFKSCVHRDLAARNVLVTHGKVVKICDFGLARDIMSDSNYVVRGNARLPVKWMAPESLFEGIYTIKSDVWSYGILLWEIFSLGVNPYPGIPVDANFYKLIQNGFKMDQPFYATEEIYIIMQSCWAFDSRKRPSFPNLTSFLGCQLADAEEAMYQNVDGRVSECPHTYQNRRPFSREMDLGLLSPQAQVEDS

[21] = biological target: Tyrosine-protein kinase ABL (Homo sapiens, UniProt P00519+P42684); test: Inhibition of Abl tyrosine kinase; type: protein assay; summary of the method: as §2
[22] = Plasma concentration was determined after 8 hr at a dose 30 mg/kg administered orally to rat-9; type: ADME, organism-based; set-up: dose 30 mg/kg, route oral; conditions: po; summary of the method: as §1
[23] = biological target: Platelet-derived growth factor receptor (Homo sapiens, UniProt P09619+P16234); test: Concentration required for 50% inhibition against autophosphorylation of Platelet-derived growth factor receptor beta in intact cells using a two site ELISA; type: cell-based
[24] = Plasma concentration was determined after 8 hr at a dose 30 mg/kg administered orally to rat-16; type: ADME, organism-based; set-up: dose 30 mg/kg, route oral; conditions: po; summary of the method: as §1
[25] = Plasma concentration was determined after 1 hr at a dose 30 mg/kg administered orally to rat-16; type: ADME, organism-based; set-up: dose 30 mg/kg, route oral; conditions: po; summary of the method: as §1
[26] = Plasma concentration was determined after 1 hr at a dose 30 mg/kg administered orally to rat-15; type: ADME, organism-based; set-up: dose 30 mg/kg, route oral; conditions: po; summary of the method: as §1
[27] = Plasma concentration was determined after 8 hr at a dose 30 mg/kg administered orally to rat-15; type: ADME, organism-based; set-up: dose 30 mg/kg, route oral; conditions: po; summary of the method: as §1

Chain of Mitogen-activated protein kinase 8 (P45983 whole entry): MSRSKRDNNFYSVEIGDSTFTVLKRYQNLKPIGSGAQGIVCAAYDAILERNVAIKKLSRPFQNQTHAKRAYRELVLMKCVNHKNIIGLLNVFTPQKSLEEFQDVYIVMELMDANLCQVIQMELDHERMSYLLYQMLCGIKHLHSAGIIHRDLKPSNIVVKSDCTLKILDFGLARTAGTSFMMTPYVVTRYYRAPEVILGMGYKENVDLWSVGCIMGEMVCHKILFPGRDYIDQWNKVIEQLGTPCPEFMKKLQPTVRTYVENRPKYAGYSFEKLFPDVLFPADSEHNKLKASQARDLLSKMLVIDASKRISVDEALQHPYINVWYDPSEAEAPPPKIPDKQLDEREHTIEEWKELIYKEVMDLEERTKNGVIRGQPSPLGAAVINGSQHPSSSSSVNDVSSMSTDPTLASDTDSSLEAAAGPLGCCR
Chain of Macrophage colony-stimulating factor 1 receptor (P07333 whole entry): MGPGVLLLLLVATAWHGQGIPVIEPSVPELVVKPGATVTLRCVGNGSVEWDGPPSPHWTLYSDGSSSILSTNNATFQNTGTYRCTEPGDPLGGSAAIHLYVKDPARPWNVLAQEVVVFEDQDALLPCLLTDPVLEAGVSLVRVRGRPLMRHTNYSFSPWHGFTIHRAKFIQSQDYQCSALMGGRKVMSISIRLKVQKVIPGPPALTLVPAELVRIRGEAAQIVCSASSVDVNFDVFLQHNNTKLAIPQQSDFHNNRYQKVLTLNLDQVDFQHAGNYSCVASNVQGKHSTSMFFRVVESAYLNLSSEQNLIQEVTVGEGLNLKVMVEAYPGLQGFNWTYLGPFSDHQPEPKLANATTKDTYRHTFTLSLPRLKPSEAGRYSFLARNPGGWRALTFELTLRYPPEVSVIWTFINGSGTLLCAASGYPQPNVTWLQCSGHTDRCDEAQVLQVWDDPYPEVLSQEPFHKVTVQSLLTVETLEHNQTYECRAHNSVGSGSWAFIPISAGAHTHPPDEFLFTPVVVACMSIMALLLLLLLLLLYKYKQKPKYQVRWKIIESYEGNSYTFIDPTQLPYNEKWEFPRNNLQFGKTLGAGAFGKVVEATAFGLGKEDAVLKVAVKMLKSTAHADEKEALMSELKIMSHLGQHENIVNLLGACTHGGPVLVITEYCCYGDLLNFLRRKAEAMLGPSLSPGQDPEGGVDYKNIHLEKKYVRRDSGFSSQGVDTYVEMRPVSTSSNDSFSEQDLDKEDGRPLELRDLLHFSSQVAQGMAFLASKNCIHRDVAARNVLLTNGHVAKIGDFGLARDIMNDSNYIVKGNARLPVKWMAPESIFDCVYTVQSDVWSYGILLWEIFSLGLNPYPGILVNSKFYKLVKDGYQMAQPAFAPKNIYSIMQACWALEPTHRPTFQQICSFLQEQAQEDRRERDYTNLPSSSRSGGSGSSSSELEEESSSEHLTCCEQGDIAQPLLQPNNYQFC
Chain of Proto-oncogene tyrosine-protein kinase Src (P12931 2-536 limits assumed): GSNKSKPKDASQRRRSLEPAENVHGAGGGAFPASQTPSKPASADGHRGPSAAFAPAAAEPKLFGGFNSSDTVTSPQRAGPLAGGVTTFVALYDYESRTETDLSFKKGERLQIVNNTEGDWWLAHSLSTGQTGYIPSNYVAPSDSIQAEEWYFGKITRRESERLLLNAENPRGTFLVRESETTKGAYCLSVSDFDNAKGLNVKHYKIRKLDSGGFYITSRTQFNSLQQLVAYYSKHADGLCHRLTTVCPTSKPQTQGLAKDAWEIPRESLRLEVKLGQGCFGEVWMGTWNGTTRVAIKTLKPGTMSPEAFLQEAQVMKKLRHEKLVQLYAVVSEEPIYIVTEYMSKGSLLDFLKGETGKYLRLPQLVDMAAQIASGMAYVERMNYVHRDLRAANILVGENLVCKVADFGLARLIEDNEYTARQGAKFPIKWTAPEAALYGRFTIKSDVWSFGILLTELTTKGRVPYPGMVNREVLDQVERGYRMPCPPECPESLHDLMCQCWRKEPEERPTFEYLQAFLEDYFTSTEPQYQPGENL
Chain of Dual specificity mitogen-activated protein kinase kinase 1 (Q02750 whole entry): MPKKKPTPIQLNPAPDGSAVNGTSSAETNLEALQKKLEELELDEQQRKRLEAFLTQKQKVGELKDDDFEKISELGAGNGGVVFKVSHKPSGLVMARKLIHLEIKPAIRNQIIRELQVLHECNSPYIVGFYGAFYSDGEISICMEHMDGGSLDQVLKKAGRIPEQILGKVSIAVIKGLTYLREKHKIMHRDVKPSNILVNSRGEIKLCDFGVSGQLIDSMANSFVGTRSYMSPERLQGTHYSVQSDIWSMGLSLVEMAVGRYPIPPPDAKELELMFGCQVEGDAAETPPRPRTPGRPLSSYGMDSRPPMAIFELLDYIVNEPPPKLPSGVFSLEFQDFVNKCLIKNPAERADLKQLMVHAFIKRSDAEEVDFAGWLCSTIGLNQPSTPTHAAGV
Chain of Vascular endothelial growth factor receptor 2 (P35968 whole entry): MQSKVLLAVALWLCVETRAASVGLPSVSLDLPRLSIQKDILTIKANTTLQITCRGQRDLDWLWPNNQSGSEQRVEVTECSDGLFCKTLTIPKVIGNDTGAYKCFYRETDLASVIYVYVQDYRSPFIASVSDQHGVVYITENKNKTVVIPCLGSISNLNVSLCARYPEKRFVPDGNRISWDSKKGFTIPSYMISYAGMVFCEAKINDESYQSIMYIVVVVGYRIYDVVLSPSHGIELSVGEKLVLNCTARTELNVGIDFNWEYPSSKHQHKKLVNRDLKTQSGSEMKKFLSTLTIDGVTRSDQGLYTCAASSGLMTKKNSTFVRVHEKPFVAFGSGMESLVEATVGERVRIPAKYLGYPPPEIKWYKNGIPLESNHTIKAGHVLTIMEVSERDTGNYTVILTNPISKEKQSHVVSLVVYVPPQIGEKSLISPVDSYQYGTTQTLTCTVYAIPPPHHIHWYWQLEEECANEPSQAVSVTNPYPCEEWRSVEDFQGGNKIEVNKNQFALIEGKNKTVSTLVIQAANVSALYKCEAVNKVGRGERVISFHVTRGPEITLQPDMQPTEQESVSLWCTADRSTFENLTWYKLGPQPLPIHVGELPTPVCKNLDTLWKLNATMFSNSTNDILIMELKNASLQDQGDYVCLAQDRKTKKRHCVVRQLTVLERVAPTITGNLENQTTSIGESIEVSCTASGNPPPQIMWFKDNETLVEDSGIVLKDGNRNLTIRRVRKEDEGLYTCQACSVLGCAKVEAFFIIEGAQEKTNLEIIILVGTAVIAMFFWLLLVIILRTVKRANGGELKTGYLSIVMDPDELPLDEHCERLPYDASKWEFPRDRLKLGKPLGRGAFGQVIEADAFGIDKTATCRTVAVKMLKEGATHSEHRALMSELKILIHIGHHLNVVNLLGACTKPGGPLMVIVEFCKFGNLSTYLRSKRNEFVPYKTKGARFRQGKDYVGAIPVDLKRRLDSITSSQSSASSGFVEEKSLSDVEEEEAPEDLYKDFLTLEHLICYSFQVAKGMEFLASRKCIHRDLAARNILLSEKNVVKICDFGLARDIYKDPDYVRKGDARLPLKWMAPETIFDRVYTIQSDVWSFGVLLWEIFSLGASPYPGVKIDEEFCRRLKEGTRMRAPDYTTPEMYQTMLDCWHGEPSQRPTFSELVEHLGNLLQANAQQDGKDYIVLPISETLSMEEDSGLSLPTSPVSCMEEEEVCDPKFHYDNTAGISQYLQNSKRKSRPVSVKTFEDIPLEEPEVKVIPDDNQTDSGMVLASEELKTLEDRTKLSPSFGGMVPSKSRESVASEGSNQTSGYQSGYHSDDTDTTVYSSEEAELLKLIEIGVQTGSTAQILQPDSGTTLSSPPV

concentration at 1 h [1]: 7700 ng/mL | AUC [2]: 145000 ng·h/mL | Cmax [2]: 15900 ng/mL | Tmax [2]: 3.33 h | half-life [2]: 255 min | concentration at 8 h [3]: 3700 ng/mL | logD [4]: 2.72 | concentration at 1 h [5]: 12400 ng/mL | solubility [6]: 2 µg/mL (≈ 5.01 µM) | concentration at 8 h [7]: 700 ng/mL
SMILES: COc1cc2ncnc(N3CCN(C(=O)Nc4ccsc4)CC3)c2cc1OC

IC50 (Protein kinase C (PKC)): > 30 uM l-1 | IC50 [8]: 17.3 µM | IC50 [9]: 160 uM l-1 | concentration at 8 h [10]: 3600 ng/mL | IC50 [11]: > 30 µM | concentration at 1 h [12]: 5100 ng/mL | IC50 [13]: > 30 µM | concentration at 1 h [14]: 5900 ng/mL | IC50 [15]: > 30 µM | IC50 [16]: > 30 uM l-1 | IC50 (MAP kinase p38): > 30 uM l-1 | AUC [2]: 89900 ng·h/mL | Cmax [2]: 14500 ng/mL | Tmax [2]: 3.33 h | half-life [2]: 235 min | IC50 [17]: > 30 µM | IC50 [18]: > 30 µM | IC50 [19]: > 30 uM l-1 | IC50 [20]: 14.9 µM | IC50 [21]: > 30 uM l-1 | concentration at 8 h [22]: 2400 ng/mL
SMILES: COc1cc2ncnc(N3CCN(/C(S)=N\Cc4ccc5c(c4)OCO5)CC3)c2cc1OC

IC50 [23]: 330 nM | concentration at 8 h [24]: 1400 ng/mL | AUC [2]: 95800 ng·h/mL | Cmax [2]: 7200 ng/mL | Tmax [2]: 3.67 h | half-life [2]: 200 min | concentration at 1 h [25]: 3700 ng/mL | logD [4]: 2.75 | concentration at 1 h [26]: 3000 ng/mL | concentration at 8 h [27]: 1200 ng/mL
SMILES: COc1cc2ncnc(N3CCN(C(=S)NCc4ccco4)CC3)c2cc1OC
